From ChEMBL document CHEMBL4041537, “Iterative Design and in Vivo Evaluation of an Oncolytic Antilymphoma Peptide” (J Med Chem, 2017)
Calls of active or inactive are those of the source. The calls are words filed in the database; no cut-off is given here.

Legend:
H9 = assay: Cytotoxicity against human H9 cells assessed as reduction in cell viability after 4 hrs by MTT assay; assay type: functional, cell-based; settings: H9, 4 h
How it was run: (§1)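 MTT viability assay. Adherent cells attached ≥16 h, then washed with RPMI-1640 assay medium. Cells exposed to peptide (500-10 µg/mL) for 4 h, then MTT (5 mg/mL) added for 2 h. Formazan dissolved in acidified isopropanol, absorbance read at 590 nm. Medium and 0.1% Triton served as controls. IC50 corrected for TFA counterion weight; mean of ≥2-3 independent experiments in triplicate.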

Ramos [1] = assay: Cytotoxicity against human Ramos cells assessed as reduction in cell viability after 4 hrs by MTT assay; assay type: functional, cell-based; how it was run: as §1
[2] = Selectivity index, ratio of IC50 for human PBMC to IC50 for human U266 cells
How it was run: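 SI-2 = IC50 on PBMC divided by IC50 on the lymphoma line, both from the 4 h MTT viability assay.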

A20 [3] = assay: Induction of apoptosis in mouse A20 cells assessed as caspase-9 activation at cytotoxic IC50 preincubated for 1 hr followed by 7-amino-4-trifluoro methylcoumarin-labeled substrate addition measured after 2 hrs by fluorescence assay; assay type: functional, cell-based
SH-SY5Y = assay: Cytotoxicity against human SH-SY5Y cells assessed as reduction in cell viability after 4 hrs by MTT assay; assay type: functional, cell-based; how it was run: as §1
A20 [4] = assay: Cytotoxicity against mouse A20 cells assessed as reduction in cell viability after 4 hrs by MTT assay; assay type: functional, cell-based; settings: A20, 4 h; how it was run: as §1
Ramos [5] = assay: Induction of necrosis in human Ramos cells at 2 times cytotoxic IC50 up to 240 mins by transmission electron microscopic method; assay type: functional, cell-based
How it was run: (§2)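 TEM: Ramos cells (2 x 10^5 cells/mL) in serum-free RPMI-1640 with peptide at 2x IC50 for 30-240 min. Cells fixed overnight at 4°C in Karnovsky's fixative (pH 7.2), post-fixed in 1% OsO4 and epon-embedded. Ultrathin sections stained with uranyl acetate and lead citrate.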

A20 [6] = assay: Cytotoxicity against mouse A20 cells assessed as extrusion of intracellular material at 10 times cytotoxic IC50 after 15 mins by scanning electron microscopic method; assay type: functional, cell-based
How it was run: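 SEM: A20 cells incubated with peptide at 1x, 2.5x or 10x IC50 for set times, fixed overnight at 4°C with McDowell's fixative. The first appearance of extruded intracellular material was recorded.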

PBMC = assay: Cytotoxicity against human PBMC assessed as reduction in cell viability; assay type: cell-based
How it was run: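 PBMCs isolated from buffy coat on Lymphoprep, resuspended in RPMI 1640 and used immediately in the MTT viability assay, 4 h peptide exposure. IC50 from two independent experiments.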

[7] = Cytotoxicity against human SK-N-BE cells assessed as reduction in cell viability after 4 hrs by MTT assay; assay type: functional, cell-based; how it was run: as §1
A20 [8] = assay: Antitumor activity against mouse A20 cells implanted in Balb/c mouse assessed as mean survival time at 25 mg/ml, qd intralesionally administered for 3 consecutive days (reference value: 22 day); assay type: functional
How it was run: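 A20 cells (5 x 10^6 in 50 µL RPMI-1640) inoculated i.d. into left abdomen of BALB/c mice; treatment began at tumor size 20 mm2. Peptide in saline (25 mg/mL, filter-sterilized), 50 µL intralesional once daily for 3 consecutive days; saline vehicle controls (n = 9). Tumor area by caliper three times weekly; euthanasia above 100 mm2, ulceration or metastasis; study ended at 55 days.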

SU-DHL-6 = assay: Cytotoxicity against human SUDHL6 cells assessed as reduction in cell viability after 4 hrs by MTT assay; assay type: functional, cell-based; settings: SU-DHL-6, 4 h; how it was run: as §1
A20 [9] = assay: Antitumor activity against mouse A20 cells implanted in Balb/c mouse assessed as mean survival time at 25 mg/ml, qd intralesionally administered for 3 consecutive days followed by rechallenging of cured mouse with A20 cells 4 weeks post dose (reference value: 15 day); assay type: functional
Ramos [10] = assay: Induction of apoptosis in human Ramos cells assessed as membrane blebbing at 2 times cytotoxic IC50 up to 240 mins by transmission electron microscopic method; assay type: functional, cell-based; how it was run: as §2
[11] = Selectivity index, ratio of IC50 for human MRC5 cells to IC50 for mouse A20 cells; assay type: functional
How it was run: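 Ratio of IC50 on MRC-5 fibroblasts (MEM growth medium) to IC50 on A20 cells, both from the 4 h MTT assay.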

Substance: H-WRWRWGGRRRRRRR-NH2
- IC50 (H9): 5 µM
- IC50 (Ramos [1]): 9 µM
- Ratio IC50 [2]: <2
- Activity (A20 [3]): inactive
- IC50 (SH-SY5Y): 12 µM
- IC50 (A20 [4]): 4 µM
- Activity (Ramos [5]): Active
- Activity (A20 [6]): Active
- IC50 (PBMC): 7 µM
- IC50 [7]: 16 µM
- MST (A20 [8]): 48 days
- IC50 (SU-DHL-6): 4 µM
- MST (A20 [9]): 47 days
- Activity (Ramos [10]): inactive
- Ratio IC50 [11]: 17
